This excerpt belongs to a sample that is enriched for hits.
G6PDH CS = inhibits Leuconostoc G6PDH, flagging false hits in G6PDH-based assays | Purified L. mesenteroides G6PDH, diaphorase/resazurin coupled fluorescence, 45 min | inhibition, % at 5 µM | hit rate 0.12% among 200,000 | AID 1020
L major viab = Leishmania major promastigote growth inhibition; inhibition, % at 10 µM; hit rate 9% among 200,000; Leishmania major promastigotes, resazurin fluorescence viability; AID 1063;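 also: promastigotes grown with compound for 44 hours at 28 °C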
Diaphorase inh = counter-screen for diaphorase-based assays: diaphorase inhibitors and chemical oxidizers; AID 1217; hit rate 0.69% among 190,000; inhibition, % at 20 µM; diaphorase resazurin-to-resorufin fluorescence, NADH, 16 min; bacterial (C. kluyveri) enzyme, not human;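 active = primary screen inhibition at 20 µM above a set limit, cut at about 50% in these data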;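 also: plate controls were DMSO with full reaction for no effect and wells lacking NADH for full effect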
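System: Bacterial diaphorase enzyme (C. kluyveri) | Incubation: 16-min room-temperature incubation before reading | Benchmarks: No-NADH positive control and DMSO neutral control | Measured by: Resorufin fluorescence 544/590 nm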
PfG6PD inh = PfG6PD (Plasmodium falciparum) enzyme inhibition | inhibition, % at 20 µM | PfGluPho enzyme, NADPH resazurin-diaphorase fluorescence | AID 504690 | hit rate 0.78% among 350,000;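 active = inhibition reaching at least a set limit at 20 µM in the primary screen, cut at about 59% in these data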;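 also: 0% = DMSO wells with substrate and 100% = DMSO wells lacking glucose-6-phosphate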
Diaph act CS = activates diaphorase or chemically reduces, flagging diaphorase assay artifacts; Diaphorase/resazurin coupled assay, resorufin fluorescence, 16 min; stronger effect = higher value; 1 = vehicle wells, 0 = NADH-free wells; activation factor at 20 µM; hit rate 0.005% among 190,000; AID 1229;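 active = diaphorase activity raised at least twofold by the compound at 20 µM; inactive = activation factor below 2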
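Test system: Clostridium kluyveri diaphorase, purified enzyme; input: enzyme 0.07 U/mL final; buffer or medium: 50 mM HEPES pH 7.4 with 4.542 mM MgCl2, 0.005% Tween 20; also added: 0.114 mM NADH and 0.1 mM resazurin, final amounts; schedule: 16 min enzyme reaction, ambient temperature; technique: fluorescence of resorufin, 544 nm excitation, 590 nm emission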
Redox H2O2 prof = compounds producing H2O2 with reducing agent – biochemical, NIH compound library profiling, artefact control for MLSCN library redox annotation, primary screen. DTT-dependent redox cycling H2O2, phenol red/HRP absorbance; 100% = 100 µM peroxide control, 0% = buffer. AID 878. activation, % at 10 µM. hit rate 0.03% among 200,000;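 active = activation of at least 50% relative to the plate's high and low controls in the primary single-dose screen; inactive = activation below 50%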;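 also: compound incubated with DTT at 0.8 mM final as the reducing agent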
Numbers without * were called inactive; nt = no result shown. Rule as the data show it, unless noted: active = inhibition above about 50%; inactive = the rest.

SMILES	G6PDH CS	L major viab	Diaphorase inh	PfG6PD inh	Diaph act CS	Redox H2O2 prof
CCOc1ccc(C2=NNC(c3cccs3)=Nc3ccc(OC)cc32)cc1OCC	-1	67*	24	-8	0.8	-1
CCC(=O)N1CCN(c2ccc(NC(=S)NC(=O)c3cccc([N+](=O)[O-])c3)cc2)CC1	-1	-4	35	-13	0.7	-4
COc1ccccc1NC(=S)N(CCCN1CCOCC1)Cc1cn(C)c2ccccc12	18	68*	10	4	0.9	-1
COc1cccc(Nc2ncnc3ccccc23)c1	0	62*	8	12	0.9	0
NC(=O)C1CCN(c2nc(-c3cccs3)cs2)CC1	nt	nt	nt	73*	nt	nt
Cc1ccc(NC(=O)c2ccc(Cl)c(S(=O)(=O)Nc3c(C)n(C)n(-c4ccccc4)c3=O)c2)cc1Cl	nt	nt	nt	0	nt	nt
COc1ccc(OC)c(CN2CCCCCC2)c1	nt	nt	nt	-17	nt	nt
S=c1[nH]nc(CSc2nc3ccccc3s2)n1C1CCCCC1	-1	7	18	30	0.8	-4
O=C(NCCCn1ccnc1)C(=O)NCC1OCCCN1S(=O)(=O)c1ccc(Cl)cc1 (stereo not drawn)	2	51*	5	-1	0.9	1
CC[C@@H](C)C(N)c1cn([C@@H](CCC(=O)O)C(=O)N2CCNCC2)nn1 (stereo partly drawn)	9	-3	-6	-11	1.1	0
COC(=O)c1ccc(COc2ccccc2/C=C(\C#N)C(=O)Nc2ccc(C)cc2C)cc1	15	10	-1	-8	1	1
CCN1/C(=C/c2ccc3cccc(C)c3[n+]2CC)Sc2ccccc21	-6	101*	-21	-30	1.2	-1
CC(=O)Nc1ccc(S(=O)(=O)N(C)c2ccc(OCC(=O)OCC(=O)NCc3ccco3)cc2)cc1	nt	nt	nt	-1	nt	nt
Cc1ccc(Cn2ncc3c(N4CCN(C5CCCC5)CC4)ncnc32)cc1	12	55*	4	9	1	-1
CC(=O)/C(N=Nc1ccc2c(c1)OCO2)=C(\C)O	7	57*	-10	21	1.1	1
COc1ccc(C(=O)COc2ncnc3cc(Cl)ccc23)cc1	nt	nt	nt	-7	nt	nt
CN1CCN(S(=O)(=O)c2ccc(NC(=O)c3csc4ccccc34)cc2)CC1	-4	56*	7	6	0.9	0
CN(C)C(CNC(=O)c1cc(S(=O)(=O)N(C)c2ccccc2)ccc1Cl)c1cccs1 (stereo not drawn)	-1	11	-2	3	1	0
CCn1nnc(NC(=O)c2ccc([N+](=O)[O-])o2)n1	16	93*	-11	12	1.1	0
O=C1[C@H]2[C@@H](c3ccc(F)cc3)N3C(=O)N(c4cccc(F)c4)C(=O)[C@@]3(Cc3ccc(Cl)cc3)[C@H]2C(=O)N1C1CCCCC1	nt	nt	nt	10	nt	nt
NC(CSC(c1ccccc1)(c1ccccc1)c1ccc2c(c1)OCO2)C(=O)O (stereo not drawn)	nt	nt	nt	-15	nt	nt
CCOC(=O)C1C(=O)NC(SCC(=O)OC)=C(C#N)C1c1ccccc1OCC (stereo not drawn)	3	-4	13	-12	0.9	-1
Cc1ccc(OCC(=O)N2CCN(C(=O)CCC3CCCC3)CC2)cc1	2	-1	10	-9	0.9	1
O=C(N/N=C/c1cc2c(cc1Br)OCO2)c1c[nH]c2ccccc12	-2	80*	14	12	0.9	0
Cc1ccc(NC(=O)C(C)c2ccc([N+](=O)[O-])cc2)cc1Cl (stereo not drawn)	-18	56*	21	22	0.8	1
SMILES	G6PDH CS	L major viab	Diaphorase inh	PfG6PD inh	Diaph act CS	Redox H2O2 prof
COc1ccc(-n2nc([N+](=O)[O-])c(=NCCc3ccc(OC)c(OC)c3)n2O)cc1	3	94*	5	-2	1	0
CC(C)(C)NC(=O)c1cccc(NC(=O)CSc2ccc(Cl)cc2)c1	4	91*	9	1	0.9	-1
COCCCNC(=O)c1oc2ccc(S(=O)(=O)N(C)C3CCCCC3)cc2c1C	1	97*	21	-11	0.8	0
O=C(CC1SC(=Nc2ccc(OC(F)F)cc2)N(CCN2CCOCC2)C1=O)Nc1ccccc1 (stereo not drawn)	nt	nt	nt	2	nt	nt
O=C(/C=C/c1ccc(Cl)c([N+](=O)[O-])c1)Nc1ccc(NC(=O)c2ccco2)cc1	-27	0	5	-16	1	0
COc1ccccc1Nc1nc(NCC2CCCO2)c2ccccc2n1 (stereo not drawn)	20	100*	19	8	0.8	0
CN=C1S/C(=C\c2ccc(N3CCOCC3)cc2C)C(=O)N1C	9	37	4	11	1	0
O=C(Nc1ccc2nc3n(c(=O)c2c1)CCCC3)c1cccc([N+](=O)[O-])c1	-43	17	18	4	0.8	1
CC1CN(CCOCCSc2ccc(Cl)cc2)CC(C)O1 (stereo not drawn)	nt	nt	nt	5	nt	nt
CO/N=C/NC(=O)N1OC[C@@H]2COc3ccc4ccccc4c3[C@@H]21	8	1	4	7	1	0
C/C(=C\c1ccccc1)CN1CCC(C(=O)N2CCCCC2)CC1	-3	-4	23	-7	0.8	0
CCN1CCN(c2cc(C)c3cc(NC(=O)CCC(=O)Nc4ccc(OC)cc4OC)ccc3n2)CC1	nt	nt	nt	6	nt	nt
COC1C=CC=C(C)C(=O)NC2=CC(=O)C(N)=C(CC(C)CC(OC)C(O)C(C)C=C(C)C1OC(N)=O)C2=O (stereo not drawn)	nt	nt	nt	-40	nt	nt
CCOC(=O)Cn1c(=NC(=O)c2ccc([N+](=O)[O-])s2)sc2ccccc21	2	80*	3	-19	1	1
CCCCCCC1(C)NC(=S)N(c2ccccc2)N1 (stereo not drawn)	3	51*	7	36	0.9	0
c1coc(C2Nc3cccc4cccc(c34)N2)c1	21	50	70*	nt	0.3	1
O=C(COc1ccc(Cl)cc1Cl)Nc1ccc(C(=O)Nc2ccccc2C(=O)O)cc1	nt	nt	nt	-26	nt	nt
O=C(Nc1ccc2c(c1)OCO2)C(c1ccccc1)N1CCN(C(=O)c2ccco2)CC1 (stereo not drawn)	0	2	12	-5	0.9	-1
Cc1ccc(N2C(=O)C(NC(=O)c3ccccc3)(C(F)(F)F)C3=C2CC(C)(C)CC3=O)cc1 (stereo not drawn)	-2	89*	12	16	0.9	0
COc1ccc(-c2cn(Cc3ccc(C(=O)c4ccccc4)cc3)nn2)cc1	nt	nt	nt	4	nt	nt
CCOC(=O)c1ccc(N=c2sc(C(=O)OC)cc(=O)n2-c2ccc(C(=O)OCC)cc2)cc1	17	100*	15	8	0.9	2
CCN(CC)S(=O)(=O)c1ccc2c(c1)nc(SCC(=O)NC1CC1)n2-c1ccccc1OC	9	80*	16	2	0.8	-3
C1=CC2CC1CC2CN1CCN(Cc2ccccc2)CC1 (stereo not drawn)	16	95*	-8	-12	1.1	0
CC(C(=O)NC1CCCC1)N1CCN(Cc2ccccc2)CC1 (stereo not drawn)	8	73*	-8	-3	1.1	1
